# Bioassay records (PubChem BioAssay)
# Rtt109 Vps75 – inhibitors of Candida albicans Rtt109/Vps75 histone acetyltransferase. Q5AAJ8. purified Rtt109/Vps75, ThioGlo CoA-SH fluorescence, 4 h. inhibition, % at 34.9 µM. 330,000 tested, 0.16% active. AID 540336;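 active = inhibition of at least 50% in every replicate; inconclusive = best replicate reaches 50% inhibition but some replicates fall short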
# Target sequence (Q5AAJ8 whole entry, looked up): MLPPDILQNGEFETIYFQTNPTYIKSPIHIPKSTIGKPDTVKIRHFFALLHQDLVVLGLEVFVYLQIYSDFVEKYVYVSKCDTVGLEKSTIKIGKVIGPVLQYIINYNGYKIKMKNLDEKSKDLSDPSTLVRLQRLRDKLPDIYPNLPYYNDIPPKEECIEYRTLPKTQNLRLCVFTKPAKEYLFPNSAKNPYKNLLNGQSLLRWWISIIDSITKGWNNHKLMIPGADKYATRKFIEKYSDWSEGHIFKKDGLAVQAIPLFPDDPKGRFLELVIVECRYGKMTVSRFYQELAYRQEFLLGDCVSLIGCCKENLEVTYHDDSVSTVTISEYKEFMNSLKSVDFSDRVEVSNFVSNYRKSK
# FAS-TE inh – blocks the thioesterase domain of human fatty acid synthase; recombinant FAS-TE, OMFH fluorogenic substrate, fluorescence endpoint; inhibition, % at 15 µM; 360,000 tested, 0.67% active; AID 602261;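 active = compounds whose normalised, plate-corrected inhibition of enzyme fluorescence in the single-dose primary screen is 50% or more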
# PfM18AAP inh – blocks P. falciparum M18 aspartyl aminopeptidase. recombinant PfM18AAP, H-Glu-NHMec fluorogenic cleavage. inhibition, % at 7.35 µM. 290,000 tested, 1.2% active;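 active = inhibition above the campaign mean inhibition over all tested compounds plus 3 SD, cut at about 28% in these data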
# HDAC3 inhib – human HDAC3 inhibition | recombinant HDAC3, fluorogenic peptide/trypsin coupled, fluorescence | inhibition, % at 8.3 µM | 320,000 tested, 0.15% active | AID 2718; in the data active = inhibition above about 26%, passing the limit was not always enough; inconclusive = no clear call, values can overlap the other calls
# UCH37 inh – human UCH37 deubiquitinating enzyme inhibition; inhibition, % (test concentration not listed); 330,000 tested, 0.33% active; AID 588478; Q9Y5K5; purified proteasome/UCH37, Ub-AMC cleavage fluorescence;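 active = mean inhibition over replicate wells above about 20%, limit read from the data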
# Target sequence (Q9Y5K5 whole entry, looked up): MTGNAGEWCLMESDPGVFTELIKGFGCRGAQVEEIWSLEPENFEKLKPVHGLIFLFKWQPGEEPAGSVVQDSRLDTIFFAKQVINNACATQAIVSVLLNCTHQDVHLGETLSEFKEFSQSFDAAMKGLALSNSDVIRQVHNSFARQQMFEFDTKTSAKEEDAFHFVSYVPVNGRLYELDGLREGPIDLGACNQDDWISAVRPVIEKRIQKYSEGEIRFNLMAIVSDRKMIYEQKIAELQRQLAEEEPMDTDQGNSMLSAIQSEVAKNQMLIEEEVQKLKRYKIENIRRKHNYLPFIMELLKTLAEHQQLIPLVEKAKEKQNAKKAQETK
#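 Reagent: Ub-AMC substrate; assay system: Proteasome-associated human UCH37 deubiquitinase; controls: no-proteasome and no-compound wells; read-out: % inhibition of Ub-AMC cleavage fluorescence; timing: 30 min preincubation with enzyme, 25 min cleavage at room temperature; signal: AMC fluorescence from Ub-AMC cleavage, excitation 355 nm, emission 460 nm; buffer or medium: Tris-HCl pH 7.4 plus ovalbumin, ATP-MgCl2, DTT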
# ALR inh – human ALR oxidase inhibition via reduced H2O2. 290,000 tested, 3.8% active. AID 485317. purified ALR, DTT oxidation, H2O2 HRP-luminol luminescence. P55789. inhibition, % (no concentration beside the values);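 active = mean replicate inhibition above about 79%, with every replicate also reaching it, limit read from the data; inconclusive = only one of the two criteria met; inactive = mean below limit and not every replicate reaching it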
# FAS-TE conf – confirmation of human fatty acid synthase thioesterase inhibitors | inhibition, % at 15 µM | 2,300 tested, 45% active | shares compounds with FAS-TE inh | recombinant FAS-TE, OMFH fluorogenic substrate, fluorescence;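 active = compounds inhibiting the enzyme by at least 50% at 15 µM in any one of the replicates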
# Numbers stand for hits; – = inactive; ? = inconclusive; · = no result shown. Shown are actives, neighbours in structure and some others; about 4.6% of the full set was active somewhere.
SMILES,Rtt109 Vps75,FAS-TE inh,PfM18AAP inh,HDAC3 inhib,UCH37 inh,ALR inh,FAS-TE conf
N#CC1(NC(=O)COC(=O)c2cc([N+](=O)[O-])ccc2N2CCOCC2)CCCCC1,·,68,·,–,–,–,80
O=C(NCCc1ccccc1)/C(=C\c1cccc([N+](=O)[O-])c1)NC(=O)c1ccco1,–,83,–,–,–,–,77
Cc1[nH]c2ccccc2c1C=NNC(N)=S,·,·,·,·,–,·,·
O=[N+]([O-])c1ccc(NC(=S)NCCc2ccc(Cl)cc2)cc1,–,51,–,–,–,–,–
N#Cc1ccc(CSc2ccc(S(=O)(=O)N3CCCC3)cn2)cc1,–,64,·,–,–,93,64
CCn1c(=S)sc2c(=O)n(CC(=O)NC(C)CCc3ccccc3)c(C)nc21 (stereo unspecified),–,79,–,–,–,–,74
N#CC(C#N)=C1SC(=Nc2ccccc2)C(=Nc2ccccc2)N1c1ccccc1,–,57,·,·,·,·,–
c1ccc(Nc2nc(Nc3ccccc3)nc(N3CCNCC3)n2)cc1,–,–,–,–,–,–,·
CC(C)COc1ccc(C(=O)N/C(=C\c2cccc([N+](=O)[O-])c2)C(=O)O)cc1,–,62,–,–,–,·,77
CC1(C(=O)N2CCN(c3ccc([N+](=O)[O-])cc3)CC2)CC1(Cl)Cl (stereo unspecified),–,–,–,–,–,–,·
COc1ccc(C=NNc2nncc3ccccc23)c(OC)c1,·,·,·,·,–,·,·
CCOc1ccc2nc(Cl)c(C3CC(c4ccco4)=NN3S(=O)(=O)c3ccccc3)cc2c1 (stereo unspecified),–,52.9,–,–,–,–,–
Cc1oc(C=NNS(=O)(=O)c2ccccc2)cc1Br,·,·,·,·,–,·,·
COc1cc(/C=C2/C(=O)N(c3ccc(Br)cc3)N=C2C)cc(OC)c1OC,–,–,–,·,–,·,·
O=C(CC1C[C@H](C(=O)N2CCOCC2)[C@@]2(CCC3CCCC3)c3[nH]c4ccccc4c3CCN2C1=O)NCC12CC3CC(CC(C3)C1)C2 (stereo partly specified),–,88.8,·,–,–,·,–
COc1ccc(C2=NN(CN3C(=O)C(=O)c4ccccc43)C(c3cccc([N+](=O)[O-])c3)C2)cc1 (stereo unspecified),–,60,–,–,–,–,60
Clc1ccc(C=NNc2ccccc2)cc1,·,·,·,·,–,·,·
O=C(Nc1ccccc1)c1cc([N+](=O)[O-])ccc1N1CCCCC1,–,–,·,–,–,–,·
O=C(Cc1ccccc1)NN=Cc1cc2c(cc1Cl)OCO2,·,·,·,·,–,·,·
CC(=NNC(=S)NC1CCCCC1)c1cccc(Br)c1,·,·,·,·,–,·,·
COC(=O)c1ccc(-c2ccco2)n1Cc1cccc(C)c1,–,–,–,–,–,–,·
CC(CC(=O)NC12CC3CC(CC(C3)C1)C2)=NNC(=O)c1ccc(F)cc1,·,·,·,·,–,·,·
O=C(O)c1cc(NN=C/C=C/c2ccccc2[N+](=O)[O-])ccc1Cl,·,·,·,·,–,·,·
C/C=C/C=C/C(=O)OC(C)C(=O)Nc1cc([N+](=O)[O-])ccc1OC (stereo unspecified),–,73,–,–,–,–,60
Fc1ccc(C=Nc2c(-c3ccc(F)cc3)nc3n2CCS3)cc1,·,·,·,·,–,·,·
SMILES,Rtt109 Vps75,FAS-TE inh,PfM18AAP inh,HDAC3 inhib,UCH37 inh,ALR inh,FAS-TE conf
COc1cc(OC)c(C2=NOC(C(=O)N3CCc4ccccc4C3)C2)cc1Cl (stereo unspecified),–,80,–,–,–,–,60
COc1cccc(NC(=O)COc2c(F)c(F)c(C(F)(F)F)c(F)c2F)c1,–,58.2,–,–,–,–,36.7
Cc1ccc(-c2cc(C(F)F)n3ncc(C(=O)Nc4c(C)nn(Cc5ccccc5Cl)c4C)c3n2)cc1,–,50.2,–,–,–,–,–
CCOc1ccc(C(=O)COC(=O)c2cc([N+](=O)[O-])ccc2N2CCOCC2)cc1,–,69,·,–,–,–,63
CC(C)C[C@H](NC(=O)N1CCn2c1nc1ccccc12)C(=O)N1CCCCC1,–,–,–,–,–,–,·
COc1ccc(-c2csc(Nc3ccc(S(=O)(=O)Nc4cc(OC)nc(OC)n4)cc3)n2)cc1,–,–,–,–,–,–,·
O=[N+]([O-])c1cc(-c2csc(NCCc3nc4cc(Cl)c(Cl)cc4n3CCCO)n2)ccc1Cl,–,75,·,?,–,–,72
N#Cc1ccc(-c2cccnc2)nc1SCc1ccc(Cl)cc1Cl,–,55,–,–,–,–,–
COc1cc(S(=O)(=O)Nc2ccc(C)cc2)ccc1N=Cc1c(C)[nH]n(-c2ccc(C)cc2)c1=O,–,77.2,–,–,–,–,–
CNC(=S)NN=Cc1c(Cl)cccc1Cl,·,·,·,·,–,·,·
O=C1NC(Cc2ccccc2)c2nc3cc(F)ccc3c(=O)n2-c2cc3ccccc3cc21 (stereo unspecified),·,92,·,·,·,·,–
COc1cccc(C=NNC(=O)CNC(=O)c2cccnc2)c1O,·,·,·,·,–,·,·
C=C[C@@H]1c2ccccc2N(S(=O)(=O)c2ccc(C)cc2)[C@H](c2ccc(OC(C)=O)cc2)C1(C#N)C#N,–,62,·,–,–,–,–
O=C(Cn1nc2ccccc2n1)NN=Cc1ccc(F)cc1,·,·,·,·,–,·,·
CC(C)(C)N1C(=O)[C@H]2[C@@H](c3ccc(Br)cc3)N3C(=O)N(c4cccc(F)c4)C(=O)[C@@]3(Cc3ccccc3)[C@H]2C1=O,–,92,·,–,–,–,36
COc1ccc(C=NNC(=O)c2ccc(Cn3cc([N+](=O)[O-])cn3)o2)cc1O,·,·,·,·,–,·,·
Cc1ccc(C(=O)N2CCC3(CC2)Oc2ccc(F)cc2C(=O)C32CC(c3ccc(Cl)cc3)=NO2)s1 (stereo unspecified),–,87.4,·,–,–,–,–
CCOc1cccc2cc(C(=O)NCCC3=CCCCC3)c(=O)oc12,–,87,–,–,–,–,74
O=C1C2C3C=CC(C4CC34)C2C(=O)N1N=Cc1ccc(-c2ccc(F)cc2[N+](=O)[O-])o1 (stereo unspecified),·,·,·,·,–,·,·
COc1ccc(-n2cc(C(=O)Nc3cc([N+](=O)[O-])ccc3OC)c3ccccc3c2=O)cc1,–,55,–,–,–,–,–
C(=Nc1nc2ccccc2n1CCN1CCCCC1)c1ccc2c(c1)OCO2,·,·,·,·,–,·,·
CCOc1ccc2ccccc2c1C=NNC(=O)c1ccc([N+](=O)[O-])cc1,·,·,·,·,–,·,·
Cc1cc(C)c(C#N)c(SCC(O)COc2ccc(Br)cc2)n1 (stereo unspecified),–,63,–,–,–,–,–
O=C1OC(c2ccccc2)=C/C1=C/N1CCOCC1,–,–,–,–,–,–,·
